# Assay results: ChEMBL document CHEMBL4706503, “A novel pipeline of 2-(benzenesulfonamide)-N-(4-hydroxyphenyl) acetamide analgesics that lack hepatotoxicity and retain antipyresis” (Eur J Med Chem, 2020)
# Activity calls are given as the source filed them. No cut-off for these calls is given here.
# Experiments:
# [1] = test system: Hepatocyte; assay: Hepatotoxicity in primary human hepatocytes assessed as increase in lactate dehydrogenase release at 500 to 1000 uM measured after 3 to 12 hrs by fluorescence based analysis
# [2] = Hepatotoxicity in CD1 mouse assessed as increase in serum aspartate aminotransferase level at 600 mg/kg, po measured after 12 hrs; type: toxicity, organism-based; details: in vivo
# Method in brief: (§1)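 Male CD1 mice fasted 15 h, given 600 mg/kg po, then fed ad libitum for 12 h. Whole blood taken by transcardial perfusion under 5% isoflurane, without anticoagulant, clotted 0.5 h at 25 °C, spun 1000 g 5 min at 4 °C. Serum stored at −80 °C, then assayed with commercial kits. n = 5 mice per compound; vehicle 0.9% NaCl.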
# [3] = Renal toxicity in CD1 mouse assessed as increase in serum creatinine level at 600 mg/kg, po measured after 12 hrs; type: organism-based; details: in vivo; method in brief: as §1
# [4] = Hepatotoxicity in CD1 mouse assessed as increase in serum alkaline phosphatase level at 600 mg/kg, po measured after 12 hrs; type: toxicity, organism-based; details: in vivo; method in brief: as §1
# [5] = Hepatotoxicity in CD1 mouse assessed as increase in serum alanine aminotransferase level at 600 mg/kg, po measured after 12 hrs; type: toxicity, organism-based; details: in vivo; method in brief: as §1
# [6] = Drug metabolism in CD1 mouse serum assessed as NAPQI formation at 600 mg/kg, ip measured after 12 hrs by LC-MS/MS analysis; type: ADME, organism-based; details: in vivo
# Method in brief: (§2)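 Male CD1 mice dosed at 600 mg/kg (ip or po). Serum extracted twice with 3 vol ethyl acetate on ice (30 min, 3000 g spin), dried under N2, redissolved in 1:1 MeOH:H2O. LC-MS/MS in positive electrospray MRM mode monitoring m/z 150.3→108.1, identity checked against spiked NAPQI standard retention time (5.1 min).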
# [7] = Hepatotoxicity in CD1 mouse assessed as increase in nitrotyrosine formation in liver at 600 mg/kg, po measured after 12 hrs by nitrotyrosine immunostaining based optical microscopy; details: in vivo
# [8] = Hepatotoxicity in CD1 mouse assessed as liver architecture at 600 mg/kg, po measured after 12 hrs by hematoxylin and eosin staining based optical microscopy; type: toxicity, organism-based; details: in vivo
# Method in brief: (§3)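 At 12 h, mice under 5% isoflurane were exsanguinated with saline and perfusion-fixed with 10% NBF; livers fixed 24 h, moved to 80% EtOH, paraffin-embedded and sectioned. Stains: H&E (100x), nitrotyrosine, ZO-1 (200x; 3D stacks at 1000x), TUNEL (200x).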
# [9] = test system: Rattus norvegicus; assay: Analgesic activity in ip dosed complete freund's adjuvant-induced Sprague Dawley rat model of hyperalgesia assessed as inhibition of inflammatory pain measured after 30 mins by von Frey analgesimetric method; type: functional; details: 0.5 h
# [10] = test system: Mus musculus; assay: Analgesic activity in po dosed CD1 mouse assessed as inhibition of acetic acid-induced abdominal writhing treated with acetic acid 25 mins post drug administration and measured after 5 mins for 10 mins; type: functional; details: 40 min
# Method in brief: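 Male CD1 mice fasted 15 h; drug suspended in 0.9% NaCl with ≤10% DMSO given po at 5, 10, 20, 40, 80 mg/kg. 0.4% acetic acid 10 mL/kg ip 25 min later; writhes counted 10 min starting 5 min after acid. Compared to vehicle; mean ± SEM, n > 15 per group; ED50 from dose-response curves.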
# [11] = test system: HepaRG; assay: Hepatotoxicity in human HepaRG cells assessed as increase in lactate dehydrogenase release at 50 to 5000 uM […]; type: toxicity, cell-based; details: dose 50-5000 µM
# [12] = Hepatotoxicity in CD1 mouse assessed as increase in apoptotic nuclei at 600 mg/kg, po measured after 12 hrs by TUNEL staining; type: toxicity, organism-based; details: in vivo; method in brief: as §3
# [13] = target: Cytochrome P450 2D6 (Homo sapiens, UniProt P10635); assay: Inhibition of CYP2D6 (unknown origin) in baculosomes preincubated for 20 mins followed by addition of CYP enzyme-specific substrate and NADP+ and measured after 30 mins by fluorescence based analysis; type: ADME
# Method in brief: (§4)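 Vivid fluorogenic screen: each compound was premixed with CYP baculosomes and a regeneration system (glucose-6-phosphate plus G6P dehydrogenase) for 20 min at room temperature. Isozyme-specific substrate and NADP+ were then added for 30 min at room temperature. Reaction stopped with 0.5 M Tris base; metabolite fluorescence read. IC50 taken from 10-point titration curves.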
# [14] = Drug metabolism in CD1 mouse serum assessed as NAPQI formation at 600 mg/kg, po measured after 12 hrs by LC-MS/MS analysis; type: ADME, organism-based; details: in vivo; method in brief: as §2
# [15] = Hepatotoxicity in CD1 mouse assessed as loss of chicken wire hepatic tight junctions at 600 mg/kg, po measured after 12 hrs by ZO-1 staining based optical microscopy; type: toxicity, organism-based; details: in vivo; method in brief: as §3
# [16] = test system: Mus musculus; assay: Antipyretic activity against Baker's yeast-induced hyperthermia model in CD1 mouse at 80 mg/kg, po at 2 hrs post-injection by thermometer based analysis; type: functional, organism-based
# Method in brief: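 Male CD1 mice fasted overnight (15 h); baseline rectal temperature taken, then ip pyrogen (15% baker's yeast, 0.1 mL/kg). Rectal temperature read 4 h later; only febrile animals used, grouped by equal mean temperature. Drug or 0.9% NaCl given po at 80 mg/kg; rectal temperature recorded 2 h later; fall compared with 4 h fever value. Mean ± SEM, n = 10; one-way ANOVA with Sidak post-hoc.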
# [17] = Toxicity in CD1 mouse assessed as animal survival rate at 600 mg/kg, ip measured for every 4 hrs upto 48 hrs by Kaplan-Meier plot analysis; type: organism-based; details: in vivo
# Method in brief: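 Male CD1 mice, four groups of n = 20, given 600 mg/kg ip or 0.9% NaCl vehicle; live animals counted every 4 h for 48 h; Kaplan-Meier survival curves plotted.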
# [18] = test system: HepaRG; assay: Hepatotoxicity in human HepaRG cells assessed as decrease in GSH level at 50 to 5000 uM measured after 6 to 24 hrs by Thiol tracker violet dye based fluorescence analysis; type: toxicity, cell-based; details: dose lower 50 µM, time lower 6 hrs, dose upper 5000 µM, time upper 24 hrs
# Method in brief: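 HepaRG cells (80% confluent, serum-starved 6–8 h) exposed to 50, 100, 1000 or 5000 μM for 6, 12 or 24 h. Medium then removed and cells rinsed with D-PBS-conditioned medium. Cells were stained 30 min with ThiolTracker Violet; fluorescence read at ex 404/em 526 nm and reported as RFU for cellular GSH.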
# [19] = target: Cytochrome P450 3A4 (Homo sapiens, UniProt P08684); assay: Inhibition of CYP3A4 (unknown origin) in baculosomes preincubated for 20 mins followed by addition of CYP enzyme-specific substrate and NADP+ and measured after 30 mins by fluorescence based analysis; type: ADME; method in brief: as §4
# [20] = target: CYP2E1 (Homo sapiens, UniProt P05181); assay: Inhibition of CYP2E1 (unknown origin) in baculosomes preincubated for 20 mins followed by addition of CYP enzyme-specific substrate and NADP+ and measured after 30 mins by fluorescence based analysis relative to control
# [21] = target: CYP3A4 (Homo sapiens, UniProt P08684); assay: Inhibition of CYP3A4 (unknown origin) in baculosomes preincubated for 20 mins followed by addition of CYP enzyme-specific substrate and NADP+ and measured after 30 mins by fluorescence based analysis relative to control
# Sequence of CYP3A4 (P08684 whole entry): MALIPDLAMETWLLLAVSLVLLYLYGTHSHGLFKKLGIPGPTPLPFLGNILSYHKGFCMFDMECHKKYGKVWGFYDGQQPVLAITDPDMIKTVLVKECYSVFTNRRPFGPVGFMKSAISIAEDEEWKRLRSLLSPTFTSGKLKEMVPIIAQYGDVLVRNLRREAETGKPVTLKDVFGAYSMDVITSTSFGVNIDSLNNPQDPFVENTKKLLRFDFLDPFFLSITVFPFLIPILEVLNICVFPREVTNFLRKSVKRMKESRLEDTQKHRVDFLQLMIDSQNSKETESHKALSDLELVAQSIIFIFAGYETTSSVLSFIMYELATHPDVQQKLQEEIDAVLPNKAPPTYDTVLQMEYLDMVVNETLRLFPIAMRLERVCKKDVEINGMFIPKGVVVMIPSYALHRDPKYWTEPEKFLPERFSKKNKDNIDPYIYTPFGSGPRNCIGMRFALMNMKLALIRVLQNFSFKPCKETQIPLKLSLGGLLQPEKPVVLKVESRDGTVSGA
# Sequence of Cytochrome P450 2D6 (P10635 whole entry): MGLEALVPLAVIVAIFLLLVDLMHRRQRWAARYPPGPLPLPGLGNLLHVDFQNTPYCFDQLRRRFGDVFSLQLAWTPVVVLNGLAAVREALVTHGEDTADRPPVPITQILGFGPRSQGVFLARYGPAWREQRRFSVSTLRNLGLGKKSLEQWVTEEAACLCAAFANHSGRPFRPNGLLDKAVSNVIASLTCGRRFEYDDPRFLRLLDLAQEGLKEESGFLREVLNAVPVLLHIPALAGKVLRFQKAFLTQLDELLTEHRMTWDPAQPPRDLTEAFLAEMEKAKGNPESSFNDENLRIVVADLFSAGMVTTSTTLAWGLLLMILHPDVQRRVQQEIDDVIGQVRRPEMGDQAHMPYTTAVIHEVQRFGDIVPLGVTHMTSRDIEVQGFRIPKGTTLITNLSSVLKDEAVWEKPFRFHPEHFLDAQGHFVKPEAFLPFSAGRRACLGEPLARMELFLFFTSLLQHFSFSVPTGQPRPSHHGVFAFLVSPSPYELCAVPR
# Sequence of Cytochrome P450 3A4 (P08684 whole entry): as the sequence (P08684 whole entry) above
# Sequence of CYP2E1 (P05181 whole entry): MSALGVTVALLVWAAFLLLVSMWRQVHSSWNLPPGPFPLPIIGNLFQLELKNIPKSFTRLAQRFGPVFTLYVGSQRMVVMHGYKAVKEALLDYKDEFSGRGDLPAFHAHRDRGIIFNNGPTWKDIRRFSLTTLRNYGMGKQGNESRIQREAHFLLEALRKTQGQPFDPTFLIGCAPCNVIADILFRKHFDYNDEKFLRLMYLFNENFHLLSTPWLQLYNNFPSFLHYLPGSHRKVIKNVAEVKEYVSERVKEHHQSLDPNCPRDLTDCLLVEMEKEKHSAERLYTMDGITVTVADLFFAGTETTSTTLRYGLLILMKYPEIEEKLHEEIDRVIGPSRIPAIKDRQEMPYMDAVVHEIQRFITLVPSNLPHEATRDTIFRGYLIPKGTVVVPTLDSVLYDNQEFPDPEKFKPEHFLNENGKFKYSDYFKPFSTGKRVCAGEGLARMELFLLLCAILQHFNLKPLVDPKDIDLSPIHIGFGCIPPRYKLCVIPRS
Compound,Activity [1],Activity [2],Activity [3],Activity [4],Activity [5],also measured
O=C(CNS(=O)(=O)c1ccccc1C(=O)N1CCOCC1)Nc1ccc(O)cc1,Non-Toxic,,,,,
COc1ccc(CNC(=O)c2ccccc2S(=O)(=O)NCC(=O)Nc2ccc(O)cc2)cc1,Toxic,Non-Toxic,Non-Toxic,Non-Toxic,Non-Toxic,
O=C(CNS(=O)(=O)c1ccccc1C(=O)NCc1ccc(Cl)c(Cl)c1)Nc1ccc(O)cc1,Non-Toxic,Non-Toxic,Non-Toxic,Non-Toxic,Non-Toxic,
CNC(=O)c1ccccc1S(=O)(=O)NCC(=O)Nc1ccc(O)cc1,Non-Toxic,Non-Toxic,Non-Toxic,Non-Toxic,Non-Toxic,Drug metabolism [6]: Metabolite_Notdetected; Activity [7]: Non-Toxic; Activity [8]: Non-Toxic; ED50 [9]: 198 µmol/kg; ED50 [10]: 45.2 µmol/kg; Activity [11]: Non-Toxic; Activity [12]: Non-Toxic; IC50 [13]: > 10 µM; Drug metabolism [14]: Metabolite_Notdetected; Activity [15]: Non-Toxic; Activity [16]: Active; survival at 48 h [17]: 100%; Activity [18]: Non-Toxic; IC50 [19]: > 10 µM
O=C(CNS(=O)(=O)c1ccccc1C(=O)NCCc1ccc(O)c(O)c1)Nc1ccc(O)cc1,Non-Toxic,Non-Toxic,Non-Toxic,Non-Toxic,Non-Toxic,Drug metabolism [6]: Metabolite_Notdetected; Activity [7]: Non-Toxic; Activity [8]: Non-Toxic; ED50 [9]: 177 µmol/kg; ED50 [10]: 14.7 µmol/kg; Activity [11]: Non-Toxic; Activity [12]: Non-Toxic; IC50 [13]: > 10 µM; Drug metabolism [14]: Metabolite_Notdetected; inhibition at 0.5 h [20]: 25%; Activity [15]: Non-Toxic; Activity [16]: Active; survival at 48 h [17]: 100%; Activity [18]: Non-Toxic; IC50 [19]: 4.82 µM; inhibition at 0.5 h [21]: 25%
CCCCNC(=O)c1ccccc1S(=O)(=O)NCC(=O)Nc1ccc(O)cc1,Toxic,Non-Toxic,Non-Toxic,Non-Toxic,Non-Toxic,
O=C(CNS(=O)(=O)c1ccccc1C(=O)NC1CCCC1)Nc1ccc(O)cc1,Toxic,Non-Toxic,Non-Toxic,Non-Toxic,Non-Toxic,
O=C(CNS(=O)(=O)c1ccccc1C(=O)NCc1ccccc1)Nc1ccc(O)cc1,Toxic,,,,,
O=C(CNS(=O)(=O)c1ccccc1C(=O)N1CCN(Cc2ccccc2)CC1)Nc1ccc(O)cc1,Toxic,,,,,
O=C(CNS(=O)(=O)c1ccccc1C(=O)NCc1ccccn1)Nc1ccc(O)cc1,Toxic,Non-Toxic,Non-Toxic,Non-Toxic,Non-Toxic,
O=C(CNS(=O)(=O)c1ccccc1C(=O)NCc1ccc([N+](=O)[O-])cc1)Nc1ccc(O)cc1,Non-Toxic,Non-Toxic,Non-Toxic,Non-Toxic,Non-Toxic,
O=C(CNS(=O)(=O)c1ccccc1C(=O)NCCc1ccccc1)Nc1ccc(O)cc1,Toxic,,,,,
O=C(CNS(=O)(=O)c1ccccc1C(=O)NCc1cccc(Cl)c1)Nc1ccc(O)cc1,Toxic,Non-Toxic,Non-Toxic,Non-Toxic,Non-Toxic,
Cc1ccc(CNC(=O)c2ccccc2S(=O)(=O)NCC(=O)Nc2ccc(O)cc2)cc1,Toxic,Non-Toxic,Non-Toxic,Non-Toxic,Non-Toxic,
CN(C)C(=O)c1ccccc1S(=O)(=O)NCC(=O)Nc1ccc(O)cc1,Toxic,Non-Toxic,Non-Toxic,Non-Toxic,Non-Toxic,
NC(=O)c1ccccc1S(=O)(=O)NCC(=O)Nc1ccc(O)cc1,Toxic,,,,,
O=C(CNS(=O)(=O)c1ccccc1C(=O)NCCN1CCCC1)Nc1ccc(O)cc1,Non-Toxic,Non-Toxic,Non-Toxic,Non-Toxic,Non-Toxic,
CC(C)CNC(=O)c1ccccc1S(=O)(=O)NCC(=O)Nc1ccc(O)cc1,Toxic,Non-Toxic,Non-Toxic,Non-Toxic,Non-Toxic,
CC(C)NC(=O)c1ccccc1S(=O)(=O)NCC(=O)Nc1ccc(O)cc1,Toxic,,,,,
